Values belong to the compound of their own block, whether it stands above or below them. The source made the active and inactive calls. No cut-off for these calls is given here.
What was measured:
[1] = tested on: Caco-2; test: Apparent permeability from apical side to basolateral side of human Caco2 cells at 10 uM; format: ADME, cell-based; conditions: caco-2, 10 µM
[2] = molecular target: Survival motor neuron protein (Homo sapiens) (UniProt Q16637); test: Activation of SMN expressed in HEK293 cells assessed as concentration required to reach 50% of maximum luciferase signal by SMN2-promotor driven luciferase reporter gene assay; format: cell-based
Sequence of Survival motor neuron protein (Homo sapiens) (Q16637 whole entry): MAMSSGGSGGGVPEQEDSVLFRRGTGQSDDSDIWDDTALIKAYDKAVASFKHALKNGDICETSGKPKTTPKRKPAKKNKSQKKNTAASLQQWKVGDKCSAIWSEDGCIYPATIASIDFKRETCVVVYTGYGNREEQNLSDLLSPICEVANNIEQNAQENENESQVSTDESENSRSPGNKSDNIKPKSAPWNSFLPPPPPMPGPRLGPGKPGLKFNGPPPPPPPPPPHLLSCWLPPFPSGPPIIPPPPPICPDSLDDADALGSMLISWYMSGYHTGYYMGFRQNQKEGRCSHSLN
Procedure, shortened: (§1)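 HEK-293 cells stably carrying the SMN2 reporter construct, kept in DMEM with 10% FCS, glutamax, pyruvate, pen/strep and 200 µg/mL hygromycin, and assayed without hygromycin. 2,000 cells/well were plated and adhered overnight at 37 °C, 5% CO2. Compounds were added as a 7-point titration, 50 µM to 25 nM final, in 0.46% DMSO, for 30–36 h. OneGlo luminescence was normalized to 4.5 mM sodium butyrate (100%) and DMSO (0%).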

[3] = tested on: Caco-2; test: Apparent permeability from basolateral side to apical side of human Caco2 cells at 10 uM; format: ADME, cell-based; conditions: caco-2, 10 µM
[4] = molecular target: T1, Luciferin 4-monooxygenase (Luciola lateralis, UniProt Q01158); test: Inhibition of fire fly luciferase; parameters: species or system Aquatica lateralis
T1 sequence (Q01158 whole entry): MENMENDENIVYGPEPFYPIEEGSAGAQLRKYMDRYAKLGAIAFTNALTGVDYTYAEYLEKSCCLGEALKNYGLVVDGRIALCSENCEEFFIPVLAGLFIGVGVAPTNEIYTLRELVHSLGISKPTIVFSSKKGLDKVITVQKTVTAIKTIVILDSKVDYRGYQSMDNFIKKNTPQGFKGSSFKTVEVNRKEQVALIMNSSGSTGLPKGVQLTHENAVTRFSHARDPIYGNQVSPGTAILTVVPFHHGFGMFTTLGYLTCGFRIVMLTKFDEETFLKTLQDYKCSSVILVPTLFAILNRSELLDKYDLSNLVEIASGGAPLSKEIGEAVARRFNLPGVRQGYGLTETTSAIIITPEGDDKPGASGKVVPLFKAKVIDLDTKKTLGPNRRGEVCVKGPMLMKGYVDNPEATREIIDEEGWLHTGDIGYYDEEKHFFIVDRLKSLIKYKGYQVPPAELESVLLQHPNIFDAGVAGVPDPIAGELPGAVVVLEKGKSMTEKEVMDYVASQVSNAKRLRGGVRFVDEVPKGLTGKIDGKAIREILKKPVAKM

[5] = molecular target: Survival motor neuron protein (Homo sapiens) (UniProt Q16637); test: Activation of SMN expressed in HEK293 cells assessed as rate of induction by SMN2-promotor driven luciferase reporter gene assay relative to basal level; format: cell-based; parameters: concentration or dose not given beside the values; procedure, shortened: as §1
[6] = molecular target: Survival motor neuron protein (Homo sapiens) (UniProt Q16637); test: Activation of SMN in human fibroblast cells obtained from type 1 SMA patients assessed as increase in SMN protein level by quantitative Western blot method; format: cell-based
Procedure, shortened: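 Type I SMA patient fibroblasts (3813 line) were seeded at 8,000 cells/cm2 24 h before dosing, with medium and compound renewed every 24 h for 72 h. Lysates (10 µg protein/lane) were immunoblotted for SMN (4f11 antibody) and α-tubulin. Band intensity was normalized to tubulin and expressed as fold over the DMSO control.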

[7] = tested on: Liver; test: Half-life in mouse liver microsome at 1 uM; format: ADME; conditions: microsomes
[8] = molecular target: Survival motor neuron protein (Homo sapiens) (UniProt Q16637); test: Activation of SMN expressed in HEK293 cells by SMN2-promotor driven luciferase reporter gene assay; format: cell-based; procedure, shortened: as §1
[9] = Half-life in human serum; format: ADME, cell-free
[10] = tested on: Brain; test: Drug level in Swiss albino mouse brain at 30 mg/kg, po after 2 hrs; format: ADME, organism-based; parameters: dose 30 mg/kg, route oral; conditions: in vivo
Procedure, shortened: (§2)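 Male Swiss Albino mice received a single 30 mg/kg oral gavage dose. Compound levels were measured in plasma and brain over time, and PK parameters were derived from the concentration–time data.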

[11] = tested on: Brain; test: Drug level in Swiss albino mouse brain at 30 mg/kg, po after 0.5 hr; format: ADME, organism-based; parameters: dose 30 mg/kg, route oral; conditions: in vivo; procedure, shortened: as §2
[12] = Plasma concentration in Swiss albino mouse at 30 mg/kg, po after 12 hrs; format: ADME, organism-based; parameters: dose 30 mg/kg, route oral; procedure, shortened: as §2
[13] = tested on: Brain; test: Drug level in Swiss albino mouse brain at 30 mg/kg, po after 0.083 hr; format: ADME, organism-based; parameters: dose 30 mg/kg, route oral; conditions: in vivo
[14] = tested on: Plasma; test: Cmax in plasma of Swiss albino mouse at 30 mg/kg, po; format: ADME, organism-based; parameters: dose 30 mg/kg, route oral; conditions: in vivo; procedure, shortened: as §2
[15] = tested on: Brain; test: AUC (infinity) in brain of Swiss albino mouse at 30 mg/kg, po; format: ADME, organism-based; parameters: time infinity, dose 30 mg/kg, route oral; conditions: in vivo; procedure, shortened: as §2
[16] = Plasma concentration in Swiss albino mouse at 30 mg/kg, po after 2 hrs; format: ADME, organism-based; parameters: dose 30 mg/kg, route oral; procedure, shortened: as §2
[17] = Plasma concentration in Swiss albino mouse at 30 mg/kg, po after 8 hrs; format: ADME, organism-based; parameters: dose 30 mg/kg, route oral; procedure, shortened: as §2
[18] = Plasma concentration in Swiss albino mouse at 30 mg/kg, po after 0.5 hrs; format: ADME, organism-based; parameters: dose 30 mg/kg, route oral; procedure, shortened: as §2
[19] = tested on: Brain; test: Drug level in Swiss albino mouse brain at 30 mg/kg, po after 8 hrs; format: ADME, organism-based; parameters: dose 30 mg/kg, route oral; conditions: in vivo; procedure, shortened: as §2
[20] = tested on: Plasma; test: Half-life in plasma of Swiss albino mouse at 30 mg/kg, po; format: ADME, organism-based; parameters: dose 30 mg/kg, route oral; conditions: in vivo; procedure, shortened: as §2
[21] = Plasma concentration in Swiss albino mouse at 30 mg/kg, po after 24 hrs; format: ADME, organism-based; parameters: dose 30 mg/kg, route oral; procedure, shortened: as §2
[22] = tested on: Brain; test: Drug level in Swiss albino mouse brain at 30 mg/kg, po after 4 hrs; format: ADME, organism-based; parameters: dose 30 mg/kg, route oral; conditions: in vivo; procedure, shortened: as §2
[23] = tested on: Brain; test: Drug level in Swiss albino mouse brain at 30 mg/kg, po after 12 hrs; format: ADME, organism-based; parameters: dose 30 mg/kg, route oral; conditions: in vivo; procedure, shortened: as §2
[24] = tested on: Plasma; test: AUC (infinity) in plasma of Swiss albino mouse at 30 mg/kg, po; format: ADME, organism-based; parameters: dose 30 mg/kg, route oral, time infinity; conditions: in vivo; procedure, shortened: as §2
[25] = tested on: Brain; test: Drug level in Swiss albino mouse brain at 30 mg/kg, po after 24 hrs; format: ADME, organism-based; parameters: dose 30 mg/kg, route oral; conditions: in vivo; procedure, shortened: as §2
[26] = tested on: Brain; test: AUClast in brain of Swiss albino mouse at 30 mg/kg, po; format: ADME, organism-based; parameters: time 0 - last, dose 30 mg/kg, route oral; conditions: in vivo; procedure, shortened: as §2
[27] = Plasma concentration in Swiss albino mouse at 30 mg/kg, po after 1 hr; format: ADME, organism-based; parameters: dose 30 mg/kg, route oral; procedure, shortened: as §2
[28] = Plasma concentration in Swiss albino mouse at 30 mg/kg, po after 0.083 hrs; format: ADME, organism-based; parameters: dose 30 mg/kg, route oral
[29] = tested on: Brain; test: Cmax in brain of Swiss albino mouse at 30 mg/kg, po; format: ADME, organism-based; parameters: dose 30 mg/kg, route oral; conditions: in vivo; procedure, shortened: as §2
[30] = tested on: Plasma; test: AUClast in plasma of Swiss albino mouse at 30 mg/kg, po; format: ADME, organism-based; parameters: time 0 - last, dose 30 mg/kg, route oral; conditions: in vivo; procedure, shortened: as §2
[31] = tested on: Brain; test: Drug level in Swiss albino mouse brain at 30 mg/kg, po after 0.25 hr; format: ADME, organism-based; parameters: dose 30 mg/kg, route oral; conditions: in vivo; procedure, shortened: as §2
[32] = tested on: Brain; test: Half-life in brain of Swiss albino mouse at 30 mg/kg, po; format: ADME, organism-based; parameters: dose 30 mg/kg, route oral; conditions: in vivo; procedure, shortened: as §2
[33] = tested on: Brain; test: Drug level in Swiss albino mouse brain at 30 mg/kg, po after 1 hr; format: ADME, organism-based; parameters: dose 30 mg/kg, route oral; conditions: in vivo; procedure, shortened: as §2
[34] = Ratio of AUC in brain to AUC in plasma in Swiss albino mouse at 30 mg/kg, po; format: ADME, organism-based; parameters: dose 30 mg/kg, route oral; conditions: brain and plasma
Procedure, shortened: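 Single oral gavage dose of 30 mg/kg given to male Swiss Albino mice; compound concentrations measured in both plasma and brain, from which brain and plasma exposure parameters were derived; animals observed for behavioural disturbance throughout the study.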

[35] = Plasma concentration in Swiss albino mouse at 30 mg/kg, po after 0.25 hrs; format: ADME, organism-based; parameters: dose 30 mg/kg, route oral; procedure, shortened: as §2
[36] = Plasma concentration in Swiss albino mouse at 30 mg/kg, po after 4 hrs; format: ADME, organism-based; parameters: dose 30 mg/kg, route oral; procedure, shortened: as §2

Papp [1]: 32.6 ×10⁻⁶ cm/s | Papp [3]: 12 ×10⁻⁶ cm/s | IC50 ([4]; read-out: IC50): 1.6 µM
Compound: O=C(O)C1CCN(c2nc(-c3ccc(Br)cc3)cs2)CC1
Activity [2]: 4.87 µM | Activity [5]: 554%

Papp [1]: 30.7 ×10⁻⁶ cm/s | Papp [3]: 12.1 ×10⁻⁶ cm/s | IC50 [4]: Not Active | t1/2 [7]: 12 min
Compound: NC(=O)C1CCN(c2nc(-c3ccc(Br)cc3)cs2)CC1
Activity [6]: Dose-dependent effect | Activity [2]: 1.22 µM | Activity [8]: Active | Activity [5]: 268%

Papp [1]: 21.2 ×10⁻⁶ cm/s | Papp [3]: 51.2 ×10⁻⁶ cm/s | IC50 ([4]; read-out: IC50): 3.2 µM | t1/2 [7]: > 60 min
Compound: NC(=O)C1CCN(c2nnc(-c3ccc4c(c3)OCCCO4)s2)CC1
Activity [2]: 0.122 µM | Activity [5]: 257%

IC50 ([4]; read-out: IC50): 4 µM | t1/2 [7]: < 15 min
Compound: O=C(Nc1ccccc1)C1CCN(c2ncc(-c3ccc4c(c3)OCCCO4)s2)CC1
Activity [2]: 0.049 µM | Activity [5]: 353%

Compound: COc1nc(-c2ccccc2)nnc1-c1ccccc1
Activity [6]: Dose-dependent effect | Activity [8]: Active

half-life [9]: 90 min
Compound: O=C([O-])CCCc1ccccc1.[Na+] [SODIUM PHENYLBUTYRATE]

Compound: CCCC(=O)[O-].[Na+] [SODIUM BUTYRATE]
half-life [9]: 6 min

Papp [1]: 40.1 ×10⁻⁶ cm/s | Papp [3]: 17.3 ×10⁻⁶ cm/s | IC50 ([4]; read-out: IC50): 10 µM | t1/2 [7]: 18 min
Compound: CC(C)Oc1cccc(-c2ccnc(N3CCC(C(N)=O)CC3)n2)c1
Activity [2]: 0.154 µM | Activity [5]: 298%

Drug uptake [10]: 0.23 µmol/kg | Drug uptake [11]: 0.4 µmol/kg | concentration at 12 h [12]: 19 nM | Drug uptake [13]: 1.28 µmol/kg | Cmax [14]: 3720 nM | AUC [15]: 607 ng·h/mL | concentration at 2 h [16]: 600 nM | concentration at 8 h [17]: 25 nM | concentration at 0.5 h [18]: 1200 nM | Drug uptake [19]: 0 µmol/kg | t1/2 [20]: 347 min | concentration at 24 h [21]: 60 nM | Drug uptake [22]: 0.083 µmol/kg | Papp [1]: 6.1 ×10⁻⁶ cm/s | Drug uptake [23]: 0 µmol/kg | Papp [3]: 0.3 ×10⁻⁶ cm/s | IC50 ([4]; read-out: IC50): 0.8 µM | AUC [24]: 1429 ng·h/mL | Drug uptake [25]: 0.023 µmol/kg | t1/2 [7]: 30 min | AUClast [26]: 546 ng·h/mL | concentration at 1 h [27]: 1270 nM | concentration at 0.083 h [28]: 3720 nM | Cmax [29]: 1.28 µmol/kg | AUClast [30]: 1857 ng·h/mL | Drug uptake [31]: 0.31 µmol/kg | t1/2 [32]: 326 min | Drug uptake [33]: 0.6 µmol/kg | Kp [34]: 0.29 | concentration at 0.25 h [35]: 1200 nM | concentration at 4 h [36]: 2.8 nM
Compound: CC(C)Oc1cccc(-c2cnc(N3CCC(C(N)=O)CC3)s2)c1
Activity [2]: 0.077 µM | Activity [5]: 709%

IC50 ([4]; read-out: IC50): 6.4 µM | t1/2 [7]: 7 min
Compound: Cc1ccc(-c2cnc(N3CCC(C(N)=O)CC3)s2)cc1
Activity [2]: 0.077 µM | Activity [5]: 609%

Compound: CC(C)Oc1cccc(-c2csc(N3CCC(C(N)=O)CC3)n2)c1
Activity [2]: 0.77 µM | Activity [5]: 605%

Compound: CN(C)c1cccc(-c2ncc(F)c(N3CCC(C(N)=O)CC3)n2)c1
Activity [2]: 3.07 µM | Activity [5]: 141%

Compound: NC(=O)C1CCN(c2ncc(-c3ccc4c(c3)OC(F)(F)O4)s2)CC1
Activity [2]: 0.194 µM | Activity [5]: 598%
